In ChEMBL document CHEMBL1132218, “3-Amino-5-phenoxythiophenes: syntheses and structure-function studies of a novel class of inhibitors of cellular L-triiodothyronine uptake” (J Med Chem, 1999):

Tests used:
[1] = Partition coefficient (logP); type: physicochemical; settings: octanol/water
Procedure, shortened: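 Octanol–water partition coefficient calculated computationally, not measured experimentally.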

HepG2 = experiment: Compound was tested for inhibition of L-T3 (triiodothyronine) uptake in human HepG2 hepatoma cells at 10e-5 M; type: functional
Procedure, shortened: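 HepG2 cells kept in DMEM with 10% FCS at 37 °C, grown to confluence (2×10⁶ cells/well), then serum-free overnight. Incubated 2 min at 37 °C in DMEM with 10^-11 M [¹²⁵I]-L-T₃; solvent-matched controls; nondisplaceable uptake from duplicates with 10^-5 M unlabeled L-T₃. Five PBS (pH 7.4) washes at room temperature, 0.1 M NaOH harvest, cell-associated radioactivity counted.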

Row | Compound | logP [1] | inhibition at 10 µM (HepG2) [%]
1 | COC(=O)c1sc(Oc2cccc(C)c2)c(C#N)c1N | 4.16 | 19
2 | Cc1cccc(Oc2sc(C(=O)c3ccc([N+](=O)[O-])cc3)c(N)c2C#N)c1 | 5.03 | 16
3 | N#Cc1c(Oc2ccccc2)sc(C(N)=O)c1N | 2.19 | 14
4 | NC(=O)c1c(Oc2ccccc2)sc(C(=O)c2ccccc2)c1N | 3.6 | 60
5 | COC(=O)c1sc(Oc2cccc(C)c2)c(C(N)=O)c1N | 3.61 | 40
6 | COC(=O)c1sc(Oc2ccccc2)c(C(N)=O)c1N | 3.11 | 26
7 | N#Cc1c(Oc2ccccc2)sc(C(=O)c2ccc([N+](=O)[O-])cc2)c1N | 4.53 | 18
8 | N#Cc1sc(Oc2ccccc2)c(C#N)c1N | 2.54 | 21
9 | COC(=O)c1sc(Oc2ccccc2)c(C#N)c1N | 3.66 | 41
10 | Cc1cccc(Oc2sc(C#N)c(N)c2C#N)c1 | 3.04 | 26
11 | Cc1cccc(Oc2sc(C(=O)c3ccccc3)c(N)c2C#N)c1 | 5.25 | 57
12 | N#Cc1c(Oc2ccccc2)sc(C(=O)c2ccccc2)c1N | 4.75 | 61
13 | Cc1cccc(Oc2sc(C(N)=O)c(N)c2C#N)c1 | 2.69 | 23
